{"source": "paper PMC6906348", "about": "(Therapeutic Advances in Medical Oncology, 2019)", "key": {"[1]": {"tested_on": "patients with MET-dysregulated advanced hepatocellular carcinoma (HCC)", "experiment": "Antitumor activity per RECIST 1.1", "assay_type": "in vivo, human", "conditions": "for Best overall response: Unknown: RECIST 1.1 data do not qualify for PD, PR, or SD", "summary_of_the_method": "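Asia-Pacific patients with advanced HCC received oral test compound twice daily in continuous 21-day cycles: 300 mg capsules (dose-determining), or 600 mg capsules or 400 mg tablets (expansion), until progression or toxicity. Investigator read response per RECIST 1.1 on CT, or contrast MRI if CT was contraindicated. MET-high meant IHC 3+ in ⩾50% tumor cells, or 2+ in ⩾50% plus FISH GCN ⩾5.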"}, "Plasma pharmacokinetics": {"experiment": "Plasma pharmacokinetics", "assay_type": "in vivo, human"}, "[2]": {"tested_on": "patients with advanced solid tumors", "conditions": "cited from earlier work"}, "[3]": {"tested_on": "MET-dependent tumor models", "conditions": "at well tolerated doses; cited from earlier work"}, "[4]": {"tested_on": "MET-amplified experimental HCC tumors", "conditions": "cited from earlier work"}, "MET": {"tested_on": "MET", "conditions": "cited from earlier work"}, "[5]": {"conditions": "Dose-determining n = 8 (300 mg BID capsules)"}, "[6]": {"conditions": "Dose-expansion, All patients n = 30"}, "[7]": {"conditions": "Dose-expansion, MET-high n = 10"}, "[8]": {"conditions": "MET-high expansion group (n = 10)"}, "[9]": {"conditions": "MET-high expansion group, 1 patient"}}, "data": [{"smiles": "CNC(=O)c1ccc(-c2cnc3ncc(Cc4ccc5ncccc5c4)n3n2)cc1F", "note": "[capmatinib]", "values": [{"measurement": "Best overall response: Complete response (CR)", "setting": "[1]; [5]", "result": "0 n (%)"}, {"measurement": "Best overall response: Partial response (PR)", "setting": "[1]; [5]", "result": "0 n (%)"}, {"measurement": "Best overall response: Progressive disease", "setting": "[1]; [5]", "result": "3 (38) n (%)"}, {"measurement": "Best overall response: Unconfirmed CR", "setting": "[1]; [5]", "result": "0 n (%)"}, {"measurement": "Best overall response: Unconfirmed PR", "setting": "[1]; [5]", "result": "0 n (%)"}, {"measurement": "Disease control rate (CR + PR + SD) (95% CI)", "setting": "[1]; [5]", "result": "2 (25) (3.2−65.1) n (%)"}, {"measurement": "Overall response rate (CI 95%)", "setting": "[1]; [5]", "result": "0 (0−36.9) n (%)"}, {"measurement": "Best overall response: Unknown", "setting": "[1]; [5]", "result": "3 (38) n (%)"}, {"measurement": "Best overall response: Complete response (CR)", "setting": "[1]; [6]", "result": "1 (3) n (%)"}, {"measurement": "Best overall response: Partial response (PR)", "setting": "[1]; [6]", "result": "2 (7) n (%)"}, {"measurement": "Best overall response: Progressive disease", "setting": "[1]; [6]", "result": "16 (53) n (%)"}, {"measurement": "Best overall response: Unconfirmed CR", "setting": "[1]; [6]", "result": "0 n (%)"}, {"measurement": "Best overall response: Unconfirmed PR", "setting": "[1]; [6]", "result": "1 (3) n (%)"}, {"measurement": "Disease control rate (CR + PR + SD) (95% CI)", "setting": "[1]; [6]", "result": "10 (33) (17.3−52.8) n (%)"}, {"measurement": "Overall response rate (CI 95%)", "setting": "[1]; [6]", "result": "3 (10) (2.1−26.5) n (%)"}, {"measurement": "Best overall response: Unknown", "setting": "[1]; [6]", "result": "4 (13) n (%)"}, {"measurement": "Best overall response: Complete response (CR)", "setting": "[1]; [7]", "result": "1 (10) n (%)"}, {"measurement": "Best overall response: Partial response (PR)", "setting": "[1]; [7]", "result": "2 (20) n (%)"}, {"measurement": "Best overall response: Progressive disease", "setting": "[1]; [7]", "result": "4 (40) n (%)"}, {"measurement": "Best overall response: Unconfirmed CR", "setting": "[1]; [7]", "result": "0 n (%)"}, {"measurement": "Best overall response: Unconfirmed PR", "setting": "[1]; [7]", "result": "1 (10) n (%)"}, {"measurement": "Disease control rate (CR + PR + SD) (95% CI)", "setting": "[1]; [7]", "result": "5 (50) (18.7−81.3) n (%)"}, {"measurement": "Overall response rate (CI 95%)", "setting": "[1]; [7]", "result": "3 (30) (6.7−65.2) n (%)"}, {"measurement": "Best overall response: Unknown", "setting": "[1]; [7]", "result": "1 (10) n (%)"}, {"measurement": "Best overall response: Complete response (CR)", "setting": "[1]; Dose-expansion, MET-low n = 20", "result": "0 n (%)"}, {"measurement": "Best overall response: Partial response (PR)", "setting": "[1]; Dose-expansion, MET-low n = 20", "result": "0 n (%)"}, {"measurement": "Best overall response: Progressive disease", "setting": "[1]; Dose-expansion, MET-low n = 20", "result": "12 (60) n (%)"}, {"measurement": "Best overall response: Unconfirmed CR", "setting": "[1]; Dose-expansion, MET-low n = 20", "result": "0 n (%)"}, {"measurement": "Best overall response: Unconfirmed PR", "setting": "[1]; Dose-expansion, MET-low n = 20", "result": "0 n (%)"}, {"measurement": "Disease control rate (CR + PR + SD) (95% CI)", "setting": "[1]; Dose-expansion, MET-low n = 20", "result": "5 (25) (8.7−49.1) n (%)"}, {"measurement": "Overall response rate (CI 95%)", "setting": "[1]; Dose-expansion, MET-low n = 20", "result": "0 (0−16.8) n (%)"}, {"measurement": "Best overall response: Unknown", "setting": "[1]; Dose-expansion, MET-low n = 20", "result": "3 (15) n (%)"}, {"measurement": "number of complete responses", "setting": "[1]; [8]", "result": 1}, {"measurement": "number of partial responses", "setting": "[1]; [8]", "result": 2}, {"measurement": "duration of durable complete response", "setting": "[1]; [9]", "result": "> 600", "unit": "days"}, {"measurement": "duration of durable partial response", "setting": "[1]; [9]", "result": "> 600", "unit": "days"}, {"measurement": "overall response rate", "setting": "[1]; all expansion patients (n = 30), regardless of MET status", "result": 10, "unit": "%"}, {"measurement": "time on treatment of two responding patients", "setting": "[1]; at data cut-off, still on treatment", "result": "over 600 days"}, {"measurement": "patients with MET-high status achieving tumor shrinkage", "setting": "[1]; expansion stage", "result": "6/10"}, {"measurement": "overall response rate", "setting": "[1]; expansion stage, MET-high (n = 10)", "result": 30, "unit": "%"}, {"measurement": "Tmax, Median", "setting": "Plasma pharmacokinetics; 300 mg BID capsule, Cycle 1 Day 1, n = 8, plasma", "result": 2.0, "unit": "h"}, {"measurement": "AUC(0-t)", "setting": "Plasma pharmacokinetics; human, plasma, oral, 300 mg, geomean AUC0−12 h, 300 mg BID capsules, cycle 1 day 1", "result": 7.74, "unit": "µg·h/mL"}, {"measurement": "Cmax", "setting": "Plasma pharmacokinetics; human, plasma, oral, 300 mg, geomean Cmax, 300 mg BID capsules, cycle 1 day 1", "result": 2.14, "unit": "µg/mL"}, {"measurement": "steady-state accumulation", "setting": "Plasma pharmacokinetics; patients with HCC", "result": "minimal"}, {"measurement": "safety profile", "setting": "[2]", "result": "tolerable safety profile"}, {"measurement": "effect on MET-dependent tumor models", "setting": "[3]", "result": "causes regression"}, {"measurement": "sensitivity of tumors to capmatinib", "setting": "[4]", "result": "highly sensitive"}, {"measurement": "MET inhibition", "setting": "MET", "result": "highly potent and selective"}]}]}
